Assay results reported in ChEMBL document CHEMBL1157241, “Search for Hsp90 inhibitors with potential anticancer activity: isolation and SAR studies of radicicol and monocillin I from two plant-associated fungi of the Sonoran desert” (J Nat Prod, 2006).
The source made the active and inactive calls. The calls are words filed in the database; no cut-off is given here.

Key:
MCF7 [1] = assay: Antiproliferative activity against human MCF7 cells at 1 uM by MTT assay; format: functional, cell-based
Oryctolagus cuniculus = organism: Oryctolagus cuniculus; assay: Inhibition of Hsp90 in rabbit reticulocyte lysate assessed as inhibition of heat-denatured firefly luciferase renaturation at 10 uM relative to geldanamycin
In short: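 Rabbit reticulocyte lysate with an ATP-regenerating system (10 mM phosphocreatine, 1 mM ATP, 17.5 units creatine phosphokinase) was preincubated 20 min with compound in DMSO. Firefly luciferase (100 nM, pH 7.8 tricine buffer) was heat-denatured 8 min at 40 °C, then diluted 10-fold into the lysate and incubated at 28 °C. Luminescence was read in triplicate at 3 min and expressed as % of DMSO control.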

[2] = Cytotoxicity against in mouse 3T3-Y9/B12 cells at 10 uM; format: cell-based
In short: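 Mouse 3T3-Y9/B12 heat-shock reporter cells were plated at 20 000 cells/well and left to attach overnight. Compound was added at 10.0 µM in triplicate wells and incubated overnight. Treated wells were then examined by microscope for toxicity, recording whether any living cells remained.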

Mus musculus = organism: Mus musculus; assay: Induction of heat shock response in mouse 3T3-Y9/B12 cells at 5 uM by fluorescence technique relative to geldanamycin; format: functional, cell-based
In short: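 3T3-Y9/B12 reporter cells were plated at 20 000 cells/well and attached overnight. Triplicate wells received compound at 5.0 µM, GDA positive control at 5.0 µM, or DMSO vehicle (≤0.1%). After overnight incubation, wells were rinsed and read in PBS by fluorescence (ex 485, em 525 nm). Signal was expressed as percentage of DMSO control, mean ± SD of triplicates, with three independent experiments.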

MCF7 [3] = assay: Antiproliferative activity against human MCF7 cells by MTT assay; format: functional, cell-based
In short: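 MCF-7 cells were seeded at 2000 cells/well and dosed the next day with serial dilutions in triplicate. GDA was the positive control and DMSO vehicle the negative control. After 3 days at 37 °C under 5% CO2, MTT was added for 3 h in the dark. Medium was replaced with DMSO and absorbance read at 570 nm, minus 650 nm background.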

| Compound | Activity (MCF7 [1]) | Activity (Oryctolagus cuniculus) | Activity [2] | Activity (Mus musculus) | IC50 (MCF7 [3]) [nM] |
| --- | --- | --- | --- | --- | --- |
| C[C@H]1CCC[C@@H](O)CCCCCc2cc(O)cc(O)c2C(=O)O1 (stereo in doubt; 14) | inactive | Active |  |  |  |
| C[C@H]1CCC[C@@H](O)CCCCCc2cc(O)cc(O)c2C(=O)O1 (stereo in doubt; 16) | inactive | Active |  |  |  |
| COc1cc2c(c(OC)c1)C(=O)O[C@H](C)C[C@H]1O[C@@H]1/C=C\C=C\C(=O)C2 [DIMETHYL MONOCILLIN I] |  |  | Toxic |  |  |
| COc1cc(OC)c2c(c1Cl)CC(=O)/C=C/C=C\[C@H]1O[C@@H]1C[C@@H](C)OC2=O [DIMETHYL RADICICOL] | inactive |  | Toxic | Active |  |
| C[C@@H]1C[C@H](O)CCCCCC(=O)Cc2cc(O)cc(O)c2C(=O)O1 [HEXAHYDROMONOCILLIN I] |  |  | Toxic |  |  |
| C[C@@H]1C[C@H](O)CCCCCC(=O)Cc2c(Cl)c(O)cc(O)c2C(=O)O1 [HEXAHYDRORADICICOL] |  |  | Toxic |  |  |
| C[C@@H]1C[C@H]2O[C@@H]2/C=C\C=C\C(=O)Cc2cc(O)cc(O)c2C(=O)O1 [MONOCILLIN I] |  | Active | Toxic | Active | 340 |
| COc1cc(O)c2c(c1)CC(=O)/C=C/C=C\[C@H]1O[C@@H]1C[C@@H](C)OC2=O [MONOMETHYL MONOCILLIN I] | inactive |  | Toxic | Active |  |
| COc1cc(O)c2c(c1Cl)CC(=O)/C=C/C=C\[C@H]1O[C@@H]1C[C@@H](C)OC2=O [MONOMETHYL RADICICOL] |  | Active | Toxic | Active | 900 |
| C[C@@H]1C[C@H]2O[C@@H]2/C=C\C=C\C(=O)Cc2c(Cl)c(O)cc(O)c2C(=O)O1 [RADICICOL] |  | Active | Toxic | Active | 30 |
| C[C@@H]1C[C@H]2O[C@@H]2CCCCC(=O)Cc2cc(O)cc(O)c2C(=O)O1 [TETRAHYDROMONOCILLIN I] | inactive | Active | Toxic | Active |  |
| C[C@@H]1C[C@H]2O[C@@H]2CCCCC(=O)Cc2c(Cl)c(O)cc(O)c2C(=O)O1 [TETRAHYDRORADICICOL] |  | Active | Toxic | Active | 190 |
| C[C@H]1CCCC(=O)CCCCCc2cc(O)cc(O)c2C(=O)O1 [ZEARALANONE] |  |  | Toxic |  |  |
| C[C@H]1CCCC(=O)CCC/C=C/c2cc(O)cc(O)c2C(=O)O1 [ZEARALENONE] | inactive | Active | Toxic |  |  |
| C[C@H]1CCC[C@H](O)CCCCCc2cc(O)cc(O)c2C(=O)O1 [ZERANOL] |  |  | Toxic |  |  |
